Measurements published in ChEMBL document CHEMBL3232882, “N-Acyl-phosphoramidates as potential novel form of gemcitabine prodrugs” (Bioorg Med Chem, 2014).

Assays:
[1] = biological target: T1, Adenosine 5'-monophosphoramidase HINT1 (Homo sapiens, UniProt P49773); assay: Drug metabolism in human K562 cell lysate assessed as HINT-1-mediated compound dephosphorylation at 1 mM after 22 hrs by RP-HPLC analysis relative to control; type: ADME, cell-based; conditions: k562, 22 h, 1000 µM
In short: (§1)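 K562 lysate from confluent cells, scraped and sonicated in PBS with protease inhibitors. Substrate 1 mM in 20 mM Na-HEPES pH 7.2, 0.5 mM MgCl2, with lysate protein, 22 h at 37 °C. Quenched on ice, heat-denatured, centrifuged. Supernatant analysed by C18 RP-HPLC (0–8% acetonitrile in 0.1 M TEAB pH 7.4, 20 min) at 260 nm. Peaks integrated; products identified by co-injection; mean ± SE, at least duplicate.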

[2] = biological target: T1, Adenosine 5'-monophosphoramidase HINT1; assay: Drug metabolism in human K562 cell lysate assessed as HINT-1-mediated compound formation by measuring retention time at 1 mM after 22 hrs by RP-HPLC analysis relative to control; type: ADME, cell-based; conditions: k562, 22 h, 1000 µM; in short: as §1
[3] = biological target: T1, Adenosine 5'-monophosphoramidase HINT1; assay: Drug level in human K562 cell lysate treated with 1 mM gemcitabine 5'-phosphoramidate assessed as HINT-1-mediated compound formation after 22 hrs by RP-HPLC analysis relative to control; type: ADME, cell-based; conditions: k562, 22 h; in short: as §1
CFPAC-1 [4] = assay: Cytotoxicity against human CFPAC-1 cells assessed as reduction of cell survival after 72 hrs by MTT assay; type: functional, cell-based; conditions: CFPAC-1, 72 h
In short: (§2)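 HeLa seeded at 7×10^3 and CFPAC at 10^4 per well in RPMI 1640 with 10% FCS under 5% CO2. After 24 h, exposure to compounds (aqueous 100 mM stock; final 1 mM to 1×10^-6 mM) for 72 or 96 h. MTT 2 h, formazan dissolved in 20% SDS/50% DMF pH 4.7, A570/650. Untreated cells = 100%; IC50 from dose-response curves, 2 independent experiments in triplicate.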

HeLa [5] = assay: Cytotoxicity against human HeLa cells assessed as reduction of cell survival after 96 hrs by MTT assay; type: functional, cell-based; in short: as §2
HeLa [6] = assay: Cytotoxicity against human HeLa cells assessed as reduction of cell survival after 72 hrs by MTT assay; type: functional, cell-based; in short: as §2
HUVEC = assay: Cytotoxicity against HUVEC assessed as cell after 48 hrs by MTT assay; type: cell-based; conditions: Homo sapiens
In short: (§3)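 HUVEC (from fresh umbilical cords, gelatin-coated dishes, RPMI 1640 with 20% FBS, heparin, ECGF) and K562 (RPMI 1640, 10% FCS) were seeded at 7×10^3 per well. After 24 h, exposure for 48 h to compounds from 100 mM aqueous stock, final 1 mM down to 1×10^-6 mM. MTT read at 570/650 nm; untreated = 100%; IC50 from dose-response curves, mean of 2 experiments in triplicate.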

K562 = assay: Cytotoxicity against human K562 cells assessed as reduction of cell survival after 48 hrs by MTT assay; type: functional, cell-based; conditions: K562, 48 h; in short: as §3
CFPAC-1 [7] = assay: Cytotoxicity against human CFPAC-1 cells assessed as reduction of cell survival after 96 hrs by MTT assay; type: functional, cell-based; conditions: CFPAC-1, 96 h; in short: as §2
[8] = biological target: T2, Adenosine 5'-monophosphoramidase HINT1 (Oryctolagus cuniculus, UniProt P80912); assay: Drug metabolism assessed as recombinant rabbit HINT1-mediated hydrolysis of NH2-pdFdC to pdFdC per ug protein at 0.2 mM by RP-HPLC analysis; type: ADME; conditions: 200 µM
In short: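 Recombinant Hint-1 expressed in E. coli BL21 from pSGA02-HINT, purified by AMP-agarose affinity; hydrolysis of NH2-pdFdC to pdFdC at 0.2 mM substrate, activity expressed per µg protein; products followed by RP-HPLC on C18 column with acetonitrile gradient in 0.1 M triethylammonium bicarbonate, pH 7.4, peak areas integrated.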

[9] = biological target: T1, Adenosine 5'-monophosphoramidase HINT1; assay: Drug metabolism in human K562 cell lysate assessed as HINT-1-mediated gemcitabine formation at 1 mM after 22 hrs by RP-HPLC analysis relative to control; type: ADME, cell-based; conditions: k562, 22 h, 1000 µM; in short: as §1
[10] = biological target: T2, Adenosine 5'-monophosphoramidase HINT1; assay: Drug metabolism assessed as recombinant rabbit HINT1-mediated hydrolysis of NH2-pdFdC to pdFdC per ug protein at 1 mM by RP-HPLC analysis; type: ADME; conditions: 1000 µM
[11] = biological target: T1, Adenosine 5'-monophosphoramidase HINT1; assay: Drug metabolism in human K562 cell lysate assessed as HINT-1-mediated gemcitabine 5'-monophosphate formation at 1 mM after 22 hrs by RP-HPLC analysis relative to control; type: ADME, cell-based; conditions: k562, 22 h, 1000 µM; in short: as §1

T1 sequence (P49773 whole entry): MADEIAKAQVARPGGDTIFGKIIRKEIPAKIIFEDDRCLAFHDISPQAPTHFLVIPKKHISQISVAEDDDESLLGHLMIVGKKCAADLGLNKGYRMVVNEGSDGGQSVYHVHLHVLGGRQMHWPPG
T2 sequence (P80912 whole entry): as the sequence (P49773 whole entry) above, with R37Q, V65A, D69A, N91K, H122N counted along it

Row | Compound | Drug metabolism [1] | Retention_time [2] | Drug metabolism [3] | IC50 (CFPAC-1 [4]) | IC50 (HeLa [5]) | IC50 (HeLa [6]) | IC50 (HUVEC) | IC50 (K562) | IC50 (CFPAC-1 [7]) | Drug metabolism [8] | Drug metabolism [9] | Drug metabolism [10] | Drug metabolism [11]
1 | Nc1ccn([C@@H]2O[C@H](COP(=O)(O)O)[C@@H](O)C2(F)F)c(=O)n1 | metabolite_detected | 11.1 min | metabolite_detected | – | – | – | – | – | – | – | – | – | –
2 | Nc1ccn([C@@H]2O[C@H](CO)[C@@H](O)C2(F)F)c(=O)n1 [GEMCITABINE] | – | 11.8 min | metabolite_detected | 0.47 µM | 0.9 µM | 10 µM | 0.003 µM | 0.05 µM | 0.35 µM | – | – | – | –
3 | Nc1ccn([C@@H]2O[C@H](COP(N)(=O)O)[C@@H](O)C2(F)F)c(=O)n1 | – | 10.6 min | – | – | – | – | – | – | – | 0.88 nmol/min/µg | metabolite_detected | 1.88 nmol/min/µg | metabolite_detected
